These results are taken from ChEMBL document CHEMBL1145811, “Synthesis and antibacterial activity of a novel series of acylides: 3-O-(3-pyridyl)acetylerythromycin A derivatives” (J Med Chem, 2003).

For orientation: ED50 means the midpoint of the dose-response relation. Low readings indicate an effect at a small dose, high ones a need for a large dose.

Values after ≈ are worked out from the molar mass of the structure shown.

Format in all cases: functional
Experiment [1] has as its system Mus musculus. The experiment is described as follows: Survival rate of mouse inoculated intraperitoneally with 5.05*10e7 CFU of erythromycin-susceptible strain Streptococcus pneumoniae IID553 after treatment with 3 mg of compound. The method in brief: (§1)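 Mouse protection test: mice were infected intraperitoneally with 5.05 × 10^7 CFU/mouse, then given the macrolide orally 1 h after inoculation. Survival was recorded as the read-out.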

Experiment [2] relates to Haemophilus influenzae. The experiment is described as follows: In vitro minimum inhibitory concentration for antibacterial activity against Haemophilus influenzae ATCC 43095 (ampicillin-susceptible strain that does not produce beta-lactamase). The method in brief: (§2)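 Agar dilution MIC determined by the Japan Society of Chemotherapy standard method for aerobic bacteria.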

For experiment [3], the system named is Mus musculus. The experiment is described as follows: Effective dose in vivo, in mouse inoculated intraperitoneally with 5.09*10e7 CFU of erythromycin susceptible strain Staphylococcus aureus Smith. The following applies: ip. An outline of the steps: (§3)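 Mouse protection test: mice were infected intraperitoneally with erythromycin-susceptible S. aureus Smith or S. pneumoniae IID553. Compounds were given orally 1 h after inoculation.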

For experiment [4], the system named is Haemophilus influenzae. The experiment is described as follows: In vitro minimum inhibitory concentration for antibacterial activity against Haemophilus influenzae ATCC 33533 (ampicillin-resistant strain that produces beta-lactamase). The method in brief: as §2
Experiment [5] deals with Staphylococcus aureus. The experiment is described as follows: In vitro minimum inhibitory concentration for antibacterial activity against erythromycin susceptible strain Staphylococcus aureus Smith.
The test system of experiment [6] is Streptococcus pneumoniae. The experiment is described as follows: In vitro minimum inhibitory concentration for antibacterial activity against erythromycin-susceptible strain Streptococcus pneumoniae IID553. The method in brief:
(§4)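 MIC by agar dilution following the Japan Society of Chemotherapy standard method for aerobic bacteria. S. aureus 209P-JC and S. pneumoniae IID553 are erythromycin-susceptible strains.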

Experiment [7] has as its system Mus musculus. The experiment is described as follows: Effective dose in vivo, in mouse inoculated intraperitoneally with 7.05*10e2 CFU of erythromycin susceptible strain Streptococcus pneumoniae IID553. To be noted: ip. An outline of the steps:
as §3

In experiment [8] the test system is Staphylococcus aureus. The experiment is described as follows: In vitro minimum inhibitory concentration for antibacterial activity against Staphylococcus aureus B1 (inducibly MLSb-resistant strain encoded by the erm(C) gene). The method in brief: as §2
Experiment [9] has as its system Streptococcus pneumoniae. The experiment is described as follows: In vitro minimum inhibitory concentration for antibacterial activity against Streptococcus pneumoniae 211 (MLSb-resistant strain encoded by the erm(B) gene). An outline of the steps: as §2
The subject of experiment [10] is Streptococcus pneumoniae. The experiment is described as follows: In vitro minimum inhibitory concentration for antibacterial activity against erythromycin susceptible strain Streptococcus pneumoniae IID553.
Experiment [11] deals with Mus musculus. The experiment is described as follows: Survival rate of mouse inoculated intraperitoneally with 5.05*10e7 CFU of erythromycin-susceptible strain Streptococcus pneumoniae IID553 after treatment with 0.3 mg of compound. An outline of the steps:
as §1

Experiment [12] concerns Staphylococcus aureus. The experiment is described as follows: In vitro minimum inhibitory concentration for antibacterial activity against erythromycin-susceptible strain Staphylococcus aureus […]. The method in brief: as §4
Experiment [13] relates to Streptococcus pneumoniae. The experiment is described as follows: In vitro minimum inhibitory concentration for antibacterial activity against Streptococcus pneumoniae 210 (efflux-resistant strain encoded by the mef(A) gene). The method in brief:
as §2

The subject of experiment [14] is Staphylococcus aureus. The experiment is described as follows: In vitro minimum inhibitory concentration for antibacterial activity against Staphylococcus aureus SR138 (constitutively MLSb-resistant strain encoded by the erm(A) gene). An outline of the steps:
as §2

As for `CC[C@H]1OC(=O)[C@H](C)[C@@H](O[C@H]2C[C@@](C)(OC)[C@@H](O)[C@H](C)O2)[C@H](C)[C@@H](O[C@@H]2O[C@H](C)C[C@H](N(C)C)[C@H]2O)[C@](C)(O)C[C@@H](C)CN(C)[C@H](C)[C@@H](O)[C@]1(C)O` [AZITHROMYCIN], the Survival rate stood at 100% in experiment [1] and 50% in experiment [11]. In addition, the MIC in experiment [2] was 1.56 µg/mL (≈ 2.08 µM); in experiment [4], 1.56 µg/mL (≈ 2.08 µM); in experiment [5] it was 0.78 µg/mL (≈ 1.04 µM); in experiment [6] it was 0.1 µg/mL (≈ 0.134 µM); in experiment [8], above 100 µg/mL; in experiment [9] it was above 100 µg/mL. In addition, the MIC in [10] was 0.1 µg/mL (≈ 0.134 µM); in experiment [12] it was 0.39 µg/mL (≈ 0.521 µM); in experiment [13], 0.78 µg/mL (≈ 1.04 µM); in experiment [14] it was above 100 µg/mL. Moreover, the ED50 was 15.7 mg/kg in experiment [3] and 13.9 mg/kg in [7].

In the case of `CC[C@H]1OC(=O)[C@H](C)[C@@H](O[C@H]2C[C@@](C)(OC)[C@@H](O)[C@H](C)O2)[C@H](C)[C@@H](O[C@@H]2O[C@H](C)C[C@H](N(C)C)[C@H]2O)[C@](C)(O)C[C@@H](C)C(=O)[C@H](C)[C@@H](O)[C@]1(C)O` [ERYTHROMYCIN], the ED50 in experiment [3] came to 56.6 mg/kg; in experiment [7] it was 111 mg/kg. For the same compound, the MIC in experiment [5] came out at 0.2 µg/mL (≈ 0.273 µM); in experiment [10] it was 0.1 µg/mL (≈ 0.136 µM).
